The record followed here is ChEMBL document CHEMBL1143707, “7-Arylpiperazinylalkyl and 7-tetrahydroisoquinolinylalkyl derivatives of 8-alkoxy-purine-2,6-dione and some of their purine-2,6,8-trione analogs as 5-HT(1A), 5-HT(2A), and 5-HT(7) serotonin receptor ligands” (Bioorg Med Chem, 2007).

The target of assay [1] is T1, 5-hydroxytryptamine receptor 1A (Rattus norvegicus, UniProt P19327).
T1 sequence (P19327 whole entry): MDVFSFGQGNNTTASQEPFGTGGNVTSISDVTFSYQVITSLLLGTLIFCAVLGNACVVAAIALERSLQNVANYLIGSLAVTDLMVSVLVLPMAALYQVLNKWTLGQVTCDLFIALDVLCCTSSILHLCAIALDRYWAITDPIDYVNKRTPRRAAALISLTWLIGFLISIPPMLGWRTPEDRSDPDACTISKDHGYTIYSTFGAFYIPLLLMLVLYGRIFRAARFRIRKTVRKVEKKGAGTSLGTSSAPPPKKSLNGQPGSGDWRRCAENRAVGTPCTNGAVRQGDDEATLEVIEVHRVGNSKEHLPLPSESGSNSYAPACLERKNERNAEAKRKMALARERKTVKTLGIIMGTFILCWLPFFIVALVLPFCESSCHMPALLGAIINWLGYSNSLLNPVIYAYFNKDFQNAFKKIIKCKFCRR
The assay can be described thus: Displacement of [3H]8-OH-DPAT from rat brain 5HT1A receptor. An outline of the steps: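 Rat hippocampal membranes; 1 nM [3H]-8-OH-DPAT; nonspecific binding with 10 μM 5-HT; 8–10 competitor concentrations in triplicate, ≥3 experiments; GF/B filtration, ice-cold buffer washes, scintillation counting; Ki by nonlinear regression with Cheng–Prusoff.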
A general note: Loss of bound radioactivity is the signal in a displacement assay; it reports binding, not function.

Assay [2] addresses 5-hydroxytryptamine receptor 7 (Rattus norvegicus, UniProt P32305). In words: Displacement of [3H]5CT from 5HT7 receptor in Wistar rat hyphalamic membrane. Format: cell membranes.
In assay [3] the target is 5-hydroxytryptamine receptor 2A (Rattus norvegicus, UniProt P14842). In words: Displacement of [3H]ketanserin from rat brain 5HT2A receptor. Summed up: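 Rat brain membranes; 0.6 nM [3H]-ketanserin; nonspecific binding with 1 μM methysergide; 8–10 competitor concentrations in triplicate, ≥3 experiments; GF/B filtration, scintillation counting; Ki via Cheng–Prusoff.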

pKi: −log10 of the molar value.

Sequence of 5-hydroxytryptamine receptor 7 (P32305 whole entry): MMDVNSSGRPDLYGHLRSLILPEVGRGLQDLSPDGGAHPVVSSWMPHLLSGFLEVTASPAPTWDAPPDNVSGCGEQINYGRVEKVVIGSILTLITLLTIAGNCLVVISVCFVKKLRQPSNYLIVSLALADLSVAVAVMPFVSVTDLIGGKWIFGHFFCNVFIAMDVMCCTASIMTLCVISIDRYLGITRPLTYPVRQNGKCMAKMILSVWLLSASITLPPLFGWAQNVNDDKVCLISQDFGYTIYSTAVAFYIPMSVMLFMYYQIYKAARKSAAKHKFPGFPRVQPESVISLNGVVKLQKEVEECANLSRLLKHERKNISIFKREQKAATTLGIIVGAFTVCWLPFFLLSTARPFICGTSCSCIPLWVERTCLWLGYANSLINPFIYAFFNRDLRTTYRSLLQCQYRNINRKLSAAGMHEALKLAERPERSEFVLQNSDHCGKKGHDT
Sequence of 5-hydroxytryptamine receptor 2A (P14842 whole entry): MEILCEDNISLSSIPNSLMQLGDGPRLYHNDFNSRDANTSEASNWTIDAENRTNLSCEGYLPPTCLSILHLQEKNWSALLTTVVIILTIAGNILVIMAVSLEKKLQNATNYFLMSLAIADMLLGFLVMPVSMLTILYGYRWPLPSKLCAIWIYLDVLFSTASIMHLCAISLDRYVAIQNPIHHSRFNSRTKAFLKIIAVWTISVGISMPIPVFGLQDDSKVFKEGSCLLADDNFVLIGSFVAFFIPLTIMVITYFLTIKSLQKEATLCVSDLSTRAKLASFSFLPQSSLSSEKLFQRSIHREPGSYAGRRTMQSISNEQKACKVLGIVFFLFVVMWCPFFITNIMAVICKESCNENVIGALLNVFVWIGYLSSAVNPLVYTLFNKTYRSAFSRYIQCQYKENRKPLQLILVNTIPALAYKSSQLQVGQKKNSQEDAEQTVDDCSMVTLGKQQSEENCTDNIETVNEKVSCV

Consider `CCCOc1nc2c(c(=O)n(C)c(=O)n2C)n1CCCN1CCc2ccccc2C1`, for which the values for the negative logarithm of the Ki (pKi) in assay [1], in assay [2] and in assay [3] were 6.00, 5.36 and 5.58, respectively.
For `CCOc1nc2c(c(=O)n(C)c(=O)n2C)n1CCCCN1CCc2ccccc2C1` the same measures were 6.37, 7.08 and 5.71.
For `Cn1c(=O)c2c([nH]c(=O)n2CCCN2CCN(c3ccccc3)CC2)n(C)c1=O` the same measures were 5.38, 4.86 and 6.64.
Take `Cn1c(=O)c2c([nH]c(=O)n2CCCCN2CCN(c3ccccc3)CC2)n(C)c1=O`: the pKi in assay [1] was 5.82; in assay [2], 5.74; in assay [3] it was 6.25.
Turning to `Cn1c(=O)c2c([nH]c(=O)n2CCCCN2CCN(c3cccc(Cl)c3)CC2)n(C)c1=O`, the figures for the negative logarithm of the Ki (pKi) in assay [1], in assay [2] and in assay [3] were 6.59, 5.44 and 7.22, respectively.
For `CCOc1nc2c(c(=O)n(C)c(=O)n2C)n1CCCN1CCN(c2cccc(Cl)c2)CC1` the same measures were 6.72, 6.89 and 7.64.
For `CCCOc1nc2c(c(=O)n(C)c(=O)n2C)n1CCCN1CCN(c2ccccc2OC)CC1` the same measures were 6.50, 6.48 and 6.27.
Regarding `CCCOc1nc2c(c(=O)n(C)c(=O)n2C)n1CCCN1CCN(c2cccc(Cl)c2)CC1`, the pKi in assay [1] was 6.54; in assay [2] it was 6.57; in assay [3], 7.60.
Turning to `CCOc1nc2c(c(=O)n(C)c(=O)n2C)n1CCCCN1CCN(c2ccccc2)CC1`, the negative-log Ki (pKi) in assay [1] was 7.17; in assay [2], 6.71; in assay [3] it was 6.88.
For `CCCOc1nc2c(c(=O)n(C)c(=O)n2C)n1CCCCN1CCN(c2ccccc2)CC1` the same measures were 6.89, 6.17 and 7.24.
For `CCOc1nc2c(c(=O)n(C)c(=O)n2C)n1CCCN1CCN(c2ccccc2)CC1` the same measures were 5.89, 6.32 and 6.75.
For `CCOc1nc2c(c(=O)n(C)c(=O)n2C)n1CCCCN1CCN(c2cccc(Cl)c2)CC1` the same measures were 7.92, 7.29 and 7.82.
For the compound `CCOc1nc2c(c(=O)n(C)c(=O)n2C)n1CCCN1CCc2ccccc2C1`, the figures for the pKi in assay [1], in assay [2] and in assay [3] were 5.97, 5.24 and 6.23, respectively.
For `CCOc1nc2c(c(=O)n(C)c(=O)n2C)n1CCCN1CCN(c2ccccc2OC)CC1` the same measures were 7.08, 6.39 and 6.01.
On to `CCCOc1nc2c(c(=O)n(C)c(=O)n2C)n1CCCN1CCN(c2ccccc2)CC1`, for which the results for the negative-log Ki (pKi) in assay [1], in assay [2] and in assay [3] were 6.10, 6.01 and 7.29, respectively.
With `Cn1c(=O)c2c([nH]c(=O)n2CCCN2CCc3ccccc3C2)n(C)c1=O`, the pKi in assay [1] was 5.20; in assay [2], 4.78; in assay [3] it was 5.10.
For `CCCOc1nc2c(c(=O)n(C)c(=O)n2C)n1CCCCN1CCc2ccccc2C1` the same measures were 6.48, 7.24 and 6.04.
For `Cn1c(=O)c2c([nH]c(=O)n2CCCN2CCN(c3cccc(Cl)c3)CC2)n(C)c1=O` the same measures were 5.95, 5.73 and 7.24.
Regarding `CCCOc1nc2c(c(=O)n(C)c(=O)n2C)n1CCCCN1CCN(c2ccccc2OC)CC1`, the pKi was 7.72 in assay [1], 6.80 in assay [2] and 6.82 in assay [3].

As usually defined, the pKi is the negative decadic logarithm of the Ki, by convention in mol/L.
